Laboratory results from ChEMBL document CHEMBL3244061, “Angiotensin II analogues. 12. Role of the aromatic ring of position 8 phenylalanine in pressor activity” (J Med Chem, 1979).
Peptide text beside a SMILES is read from it.

Species: Rattus norvegicus
Test: Induction of pressor activity in nephrectomized, pentolinium-treated rat model relative to angiotensin 2
Format: organism-based
Settings: in vivo
Method in brief: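 Pressor activity was measured in male rats that were nephrectomized, treated with pentolinium and anesthetized with pentobarbital. Peptides were dissolved in normal saline containing 0.1% polyvinylpyrrolidone and kept in siliconized glass. Molarities of all solutions, including the angiotensin II standard, were set from peptide content determined by amino acid analysis of hydrolysates. Activity was expressed relative to angiotensin II.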

Compound | Activity [%]
CC[C@H](C)[C@H](NC(=O)[C@H](Cc1ccc(O)cc1)NC(=O)[C@@H](NC(=O)[C@H](CCCNC(=N)N)NC(=O)[C@@H](N)CC(N)=O)C(C)C)C(=O)N[C@@H](Cc1cnc[nH]1)C(=O)N1CCC[C@H]1C(=O)N[C@@H](Cc1ccc(N)cc1)C(=O)O (HELM PEPTIDE1{N.R.V.Y.I.H.P.[Nc1ccc(C[C@H](N[*:1])C(=O)O)cc1]}$$$$V2.0) | 52.5
H-DRVYIHPV-OH | 0.5
CC[C@H](C)[C@H](NC(=O)[C@H](Cc1ccc(O)cc1)NC(=O)[C@@H](NC(=O)[C@H](CCCNC(=N)N)NC(=O)[C@@H](N)CC(N)=O)C(C)C)C(=O)N[C@@H](Cc1cnc[nH]1)C(=O)N1CCC[C@H]1C(=O)N[C@@H](Cc1ccc([N+](=O)[O-])cc1)C(=O)O (HELM PEPTIDE1{N.R.V.Y.I.H.P.[O=C(O)[C@H](Cc1ccc([N+](=O)[O-])cc1)N[*:1]]}$$$$V2.0) | 15
CC[C@H](C)[C@H](NC(=O)[C@H](Cc1ccc(O)cc1)NC(=O)[C@@H](NC(=O)[C@H](CCCNC(=N)N)NC(=O)[C@@H](N)CC(=O)O)C(C)C)C(=O)N[C@@H](Cc1c[nH]cn1)C(=O)N1CCC[C@H]1C(=O)N[C@@H](Cc1ccc(F)cc1)C(=O)O | 100
CC[C@H](C)[C@H](NC(=O)[C@H](Cc1ccc(O)cc1)NC(=O)[C@@H](NC(=O)[C@H](CCCNC(=N)N)NC(=O)[C@@H](N)CC(N)=O)C(C)C)C(=O)N[C@@H](Cc1cnc[nH]1)C(=O)N1CCC[C@H]1C(=O)NC1(C(=O)O)Cc2ccccc2C1 (HELM PEPTIDE1{N.R.V.Y.I.H.P.[O=C(O)C1(N[*:1])Cc2ccccc2C1]}$$$$V2.0) | 0.1
CC[C@H](C)[C@H](NC(=O)[C@H](Cc1ccc(O)cc1)NC(=O)[C@@H](NC(=O)[C@H](CCCNC(=N)N)NC(=O)[C@@H](N)CC(=O)O)C(C)C)C(=O)N[C@@H](Cc1c[nH]cn1)C(=O)N1CCC[C@H]1C(=O)N[C@@H](CC1CCCCC1)C(=O)O | 20
CC[C@H](C)[C@H](NC(=O)[C@H](Cc1ccc(O)cc1)NC(=O)[C@@H](NC(=O)[C@H](CCCNC(=N)N)NC(=O)CNC)C(C)C)C(=O)N[C@@H](Cc1cnc[nH]1)C(=O)N1CCC[C@H]1C(=O)N[C@@H](CC(C)C)C(=O)O (HELM PEPTIDE1{[Sar].R.V.Y.I.H.P.L}$$$$V2.0) | 2.5
H-DRVYIHPY-OH | 83
CC[C@H](C)[C@H](NC(=O)[C@H](Cc1ccc(O)c(Cc2ccccc2)c1)NC(=O)[C@@H](NC(=O)[C@H](CCCNC(=N)N)NC(=O)[C@@H](N)CC(N)=O)C(C)C)C(=O)N[C@@H](Cc1cnc[nH]1)C(=O)N1CCC[C@H]1C(=O)N[C@@H](Cc1ccc([N+](=O)[O-])cc1)C(=O)O (HELM PEPTIDE1{N.R.V.[O=C([C@H](Cc1ccc(O)c(Cc2ccccc2)c1)N[*:1])[*:2]].I.H.P.[O=C(O)[C@H](Cc1ccc([N+](=O)[O-])cc1)N[*:1]]}$$$$V2.0) | 0.16
H-NRVYVHPF-OH [ANGIOTENSIN AMIDE] | 100
CC[C@H](C)[C@H](NC(=O)[C@H](Cc1ccc(O)cc1)NC(=O)[C@@H](NC(=O)[C@H](CCCN=C(N)N)NC(=O)[C@@H](N)CC(=O)O)C(C)C)C(=O)N[C@@H](Cc1c[nH]cn1)C(=O)N1CCC[C@H]1C(=O)N[C@@H](Cc1ccc(Br)cc1)C(=O)O | 50

Now from value to compound:

Activity [%] | Compound
33 | CC[C@H](C)[C@H](NC(=O)[C@H](Cc1ccc(O)cc1)NC(=O)[C@@H](NC(=O)[C@H](CCCNC(=N)N)NC(=O)[C@@H](N)CC(=O)O)C(C)C)C(=O)N[C@@H](Cc1c[nH]cn1)C(=O)N1CCC[C@H]1C(=O)N[C@@H](Cc1ccc(OC)cc1)C(=O)O
7.3 | CCCC[C@H](NC(=O)[C@@H]1CCCN1C(=O)[C@H](Cc1cnc[nH]1)NC(=O)[C@@H](NC(=O)[C@H](Cc1ccc(O)cc1)NC(=O)[C@@H](NC(=O)[C@H](CCCNC(=N)N)NC(=O)[C@@H](N)CC(N)=O)C(C)C)[C@@H](C)CC)C(=O)O (HELM PEPTIDE1{N.R.V.Y.I.H.P.[Nle]}$$$$V2.0)
1.2 | H-NRVYIHPL-OH
1.4 | CC[C@H](C)[C@H](NC(=O)[C@H](Cc1ccc(O)cc1)NC(=O)[C@@H](NC(=O)[C@@H](C)N)C(C)C)C(=O)N[C@@H](Cc1cnc[nH]1)C(=O)N1CCC[C@H]1C(=O)N[C@@H](CC(C)C)C(=O)O
7.3 | CCCC[C@H](NC(=O)[C@@H]1CCCN1C(=O)[C@H](Cc1c[nH]cn1)NC(=O)[C@@H](NC(=O)[C@H](Cc1ccc(O)cc1)NC(=O)[C@@H](NC(=O)[C@H](CCCNC(=N)N)NC(=O)[C@@H](N)CC(=O)O)C(C)C)[C@@H](C)CC)C(=O)O
11.5 | CCCCC[C@H](NC(=O)[C@@H]1CCCN1C(=O)[C@H](Cc1cnc[nH]1)NC(=O)[C@@H](NC(=O)[C@H](Cc1ccc(O)cc1)NC(=O)[C@@H](NC(=O)[C@H](CCCNC(=N)N)NC(=O)[C@@H](N)CC(N)=O)C(C)C)[C@@H](C)CC)C(=O)O (HELM PEPTIDE1{N.R.V.Y.I.H.P.[CCCCC[C@H](N[*:1])C(=O)O]}$$$$V2.0)

Species: Rattus norvegicus
Test: Inhibition of 3 to 12 pmol angiotensin-2-induced pressor activity in rat at 400 pmol measured after 30 mins
Format: functional
Settings: not given
Method in brief: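 A single 400 pmol injection of antagonist was given. Pressor responses to single angiotensin II doses of 3, 6 and 12 pmol were then tracked. Duration (T1/2) was taken as the time for the responses to return to one-half of the pretreatment level.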

Compound | inhibition (INH) [%]
CC[C@H](C)[C@H](NC(=O)[C@H](Cc1ccc(O)cc1)NC(=O)[C@@H](NC(=O)[C@H](CCCNC(=N)N)NC(=O)CNC)C(C)C)C(=O)N[C@@H](Cc1cnc[nH]1)C(=O)N1CCC[C@H]1C(=O)N[C@@H](CC(C)C)C(=O)O (HELM PEPTIDE1{[Sar].R.V.Y.I.H.P.L}$$$$V2.0) | 50

Species: Rattus norvegicus
Test: Inhibition of 70 pmol angiotensin-2-induced pressor activity in rat at 1400 pmol/min co-infused with angiotensin-2 measured after 30 mins
Format: functional
Settings: not given
Method in brief: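 Antagonist and angiotensin II were coinjected at a 20:1 ratio (1400 pmol/70 pmol per minute) for 30 min. The percent reduction of the angiotensin II pressor effect was recorded. Recovery to one-half of the pretreatment level was followed after the infusion stopped.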

Compound | inhibition (INH) [%]
CC[C@H](C)[C@H](NC(=O)[C@H](Cc1ccc(O)cc1)NC(=O)[C@@H](NC(=O)[C@H](CCCNC(=N)N)NC(=O)CNC)C(C)C)C(=O)N[C@@H](Cc1cnc[nH]1)C(=O)N1CCC[C@H]1C(=O)N[C@@H](CC(C)C)C(=O)O (HELM PEPTIDE1{[Sar].R.V.Y.I.H.P.L}$$$$V2.0) | 67

Species: Rattus norvegicus
Test: Inhibition of angiotensin-2-induced pressor activity in rat assessed as duration of action
Format: functional, organism-based
Settings: not given
Method in brief: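 Antagonist was given to rats as a single 4000 pmol dose. Pressor responses to 20 pmol angiotensin II were then followed. Duration of action (T1/2) was taken as the time for the angiotensin II response to recover to one-half of its pretreatment level.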

Compound | T1/2 [min]
CC[C@H](C)[C@H](NC(=O)[C@H](Cc1ccc(O)cc1)NC(=O)[C@@H](NC(=O)[C@H](CCCNC(=N)N)NC(=O)CNC)C(C)C)C(=O)N[C@@H](Cc1cnc[nH]1)C(=O)N1CCC[C@H]1C(=O)N[C@@H](CC(C)C)C(=O)O (HELM PEPTIDE1{[Sar].R.V.Y.I.H.P.L}$$$$V2.0) | 45
